These results are taken from ChEMBL document CHEMBL4715934, “Discovery of Imidazopyridines as Potent Inhibitors of Indoleamine 2,3-Dioxygenase 1 for Cancer Immunotherapy” (ACS Med Chem Lett, 2021).

Data set [1] addresses Indoleamine 2,3-dioxygenase 1 (Mus musculus, UniProt P28776). As to the kind of experiment: Inhibition of IDO1 in recombinant IFN-gamma induced mouse M109 cells incubated for 18 hrs by fluorescence microplate reader assay. In kind it is cell-based. The essentials:
(§1)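 HeLa (human) or M109 (murine) cells induced with IFNγ to express IDO1, then cellular IDO1 activity measured; values are the average of N = 2 unless noted.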

Data set [2] can be described thus: Metabolic stability in human liver microsomes assessed as parent compound remaining at 0.5 uM after 10 mins. In kind it is ADME, Microsome. The following applies: read-out: Stabilty. The essentials:
(§2)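 Parent compound at 0.5 μM incubated 10 min with 1 mg/mL human, mouse or rat liver microsomes; fraction of parent remaining reported; average of N = 2 unless noted.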
In general terms: Liver microsomes are a subcellular fraction often used to study metabolism.

Data set [3] concerns the target T1, Indoleamine 2,3-dioxygenase 1 (Homo sapiens, UniProt P14902). Briefly: Inhibition of IDO1 in recombinant IFN-gamma induced human HeLa cells incubated for 18 hrs by fluorescence microplate reader assay. An outline of the steps: as §1
Data set [4] can be described thus: Metabolic stability in rat liver microsomes assessed as parent compound remaining at 0.5 uM after 10 mins. The following applies: read-out: Stabilty. In kind it is ADME, Microsome. The essentials:
as §2

Data set [5] is described as follows: Metabolic stability in mouse liver microsomes assessed as parent compound remaining at 0.5 uM after 10 mins. In kind it is ADME, Microsome. The following applies: read-out: Stabilty. An outline of the steps: as §2
In data set [6] the target is T1, Indoleamine 2,3-dioxygenase 1. Briefly: Inhibition of IDO1 in IFN-gamma/LPS induced human whole blood assessed as tryptophan/kynurenine level measured after 18 hrs by RapidFire mass spectrometry. In kind it is tissue-based.

Chain of Indoleamine 2,3-dioxygenase 1 (Mus musculus, UniProt P28776) (P28776 whole entry): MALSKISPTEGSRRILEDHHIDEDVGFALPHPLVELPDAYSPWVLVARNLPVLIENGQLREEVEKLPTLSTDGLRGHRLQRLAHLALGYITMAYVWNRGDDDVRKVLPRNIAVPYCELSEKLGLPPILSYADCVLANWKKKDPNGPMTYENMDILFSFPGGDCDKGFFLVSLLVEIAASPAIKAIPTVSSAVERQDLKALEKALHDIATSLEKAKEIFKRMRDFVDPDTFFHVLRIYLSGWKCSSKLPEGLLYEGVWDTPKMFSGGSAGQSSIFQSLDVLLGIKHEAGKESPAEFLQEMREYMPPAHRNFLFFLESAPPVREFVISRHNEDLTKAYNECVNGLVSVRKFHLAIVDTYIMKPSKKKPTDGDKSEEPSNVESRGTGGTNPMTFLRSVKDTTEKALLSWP
T1 sequence (P14902 whole entry): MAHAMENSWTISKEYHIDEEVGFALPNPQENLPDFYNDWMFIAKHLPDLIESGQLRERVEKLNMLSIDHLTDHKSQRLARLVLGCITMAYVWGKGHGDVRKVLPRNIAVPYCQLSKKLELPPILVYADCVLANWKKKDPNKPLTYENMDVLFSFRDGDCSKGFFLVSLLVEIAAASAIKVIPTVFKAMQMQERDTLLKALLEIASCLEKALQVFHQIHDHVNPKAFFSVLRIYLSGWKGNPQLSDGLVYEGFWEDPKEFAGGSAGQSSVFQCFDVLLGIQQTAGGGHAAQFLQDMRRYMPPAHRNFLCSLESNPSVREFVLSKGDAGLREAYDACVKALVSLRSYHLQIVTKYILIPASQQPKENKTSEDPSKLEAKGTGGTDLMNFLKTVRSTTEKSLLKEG

Broadly, the IC50 is the midpoint of a concentration-inhibition curve. On to `COc1ccc(Nc2nnc([C@H](C)[C@H]3CC[C@@H](c4ccnc5ccc(F)cc54)CC3)o2)cc1`, for which the IC50 was 451 nM in data set [1] and 165 nM in data set [3]. For the same compound, the remaining at 10 min, 0.5 µM in data set [2] is 18%; in data set [4], 0.4%; in data set [5] it was 2%.

As for `CCC(Nc1nnc(-c2ccc(OC)cc2)o1)[C@H]1CC[C@@H](c2ccnc3ccc(F)cc32)CC1` (some centres not stated), the half-inhibitory concentration (IC50) in data set [1] is 31 nM; in data set [3], 6 nM; in data set [6] it was 16 nM. Moreover, the remaining at 10 min, 0.5 µM in data set [2] was determined as 66%; in data set [4] it was 45%; in data set [5], 31%.

Turning to `C[C@@H](c1ncc(-c2ccc(Cl)cc2)[nH]1)[C@H]1CC[C@@H](c2ccnc3ccc(F)cc32)CC1`, the figures for the 50% inhibitory concentration (IC50) in data set [1] and in data set [3] were 80 nM and 11 nM, respectively. In addition, the remaining at 10 min, 0.5 µM in data set [2] was 58%; in data set [4] it was 3%; in data set [5], 59%.

Consider `CCC(Nc1nnc(-c2ccc(OC)cc2)o1)[C@H]1CC[C@@H](c2ccnc3ccc(C(F)(F)F)cc32)CC1` (some centres not stated), for which the IC50 in data set [1] came to 6 nM; in data set [3], 3 nM; in data set [6], 50 nM. In addition, the figures for the remaining at 10 min, 0.5 µM in data set [2], in data set [4] and in data set [5] were 83%, 100% and 39%, respectively.

Consider `CCOCC(Nc1nnc(-c2ccc(OC)cc2)o1)[C@H]1CC[C@@H](c2ccnc3ccc(C(F)(F)F)cc32)CC1` (some centres not stated), for which the values for the 50% inhibitory concentration (IC50) in data set [1], in data set [3] and in data set [6] were 57 nM, 13 nM and 96 nM, respectively. The remaining at 10 min, 0.5 µM in data set [2] was 60%; in data set [4] it was 53%; in data set [5] it was 41%.

On to `C[C@@H](c1ncc(-c2ccc(Cl)cc2)o1)[C@H]1CC[C@@H](c2ccnc3ccc(F)cc32)CC1`, for which the IC50 was 631 nM in data set [1] and 495 nM in data set [3]. The remaining at 10 min, 0.5 µM in data set [2] was 97%; in data set [4] it was 62%; in data set [5], 78%.

Take `CCC(c1nc2ncc(Cl)cc2[nH]1)[C@H]1CC[C@@H](c2ccnc3ccc(F)cc32)CC1` (some centres not stated): the IC50 in data set [1] was 5 nM; in data set [3], 2 nM; in data set [6], 6 nM. Besides, the figures for the remaining at 10 min, 0.5 µM in data set [2], in data set [4] and in data set [5] were 78%, 35% and 7%, respectively.

Turning to `CCC(c1nc2ccc(Cl)cc2[nH]1)[C@H]1CC[C@@H](c2ccnc3ccc(F)cc32)CC1` (some centres not stated), the figures for the half-maximal inhibitory concentration (IC50) in data set [1], in data set [3] and in data set [6] were 3 nM, 2 nM and 9 nM, respectively. Besides, the remaining at 10 min, 0.5 µM was 82% in data set [2], 27% in data set [4] and 49% in data set [5].

For `C[C@@H](c1nc2ccc(Cl)cc2[nH]1)[C@H]1CC[C@@H](c2ccnc3ccc(F)cc32)CC1`, the values for the half-inhibitory concentration (IC50) in data set [3] and in data set [6] were 3 nM and 32 nM, respectively. Further, the remaining at 10 min, 0.5 µM in data set [4] is 8%.

As to `COCC(Nc1nnc(-c2ccc(OC)cc2)o1)[C@H]1CC[C@@H](c2ccnc3ccc(F)cc32)CC1` (some centres not stated), the IC50 in data set [1] was determined as 44 nM; in data set [3] it was 3 nM; in data set [6] it was 31 nM. Also, the results for the remaining at 10 min, 0.5 µM in data set [2], in data set [4] and in data set [5] were 57%, 24% and 19%, respectively.

`C[C@@H](c1nc2ncc(Cl)cc2[nH]1)[C@H]1CC[C@@H](c2ccnc3ccc(F)cc32)CC1`: the 50% inhibitory concentration (IC50) in data set [1] is 36 nM; in data set [3], 4 nM; in data set [6] it was 39 nM. Moreover, the values for the remaining at 10 min, 0.5 µM in data set [2], in data set [4] and in data set [5] were 67%, 17% and 22%, respectively.

On to `CCC(c1nc2ccc(Cl)cc2[nH]1)[C@H]1CC[C@H](Oc2ccnc3ccccc23)CC1` (some centres not stated), for which the IC50 in data set [1] came out at 52 nM; in data set [3], 7 nM; in data set [6] it was 36 nM. Also, the remaining at 10 min, 0.5 µM in data set [2] amounted to 84%; in data set [4] it was 80%; in data set [5] it was 82%.

For `CCC(Nc1nnc(-c2ccc(OC)cc2)o1)[C@H]1CC[C@@H](c2ccnc3c(F)cc(F)cc32)CC1` (some centres not stated), the IC50 in data set [1] is 36 nM; in data set [3], 3 nM; in data set [6], 14 nM. Besides, the remaining at 10 min, 0.5 µM in data set [2] was 54%; in data set [4], 52%; in data set [5], 8%.

Consider `C[C@@H](c1nnc(-c2ccc(Cl)cc2)o1)[C@H]1CC[C@@H](c2ccnc3ccc(F)cc32)CC1`, for which the half-maximal inhibitory concentration (IC50) in data set [1] stood at 348 nM; in data set [3], 239 nM. The remaining at 10 min, 0.5 µM in data set [2] came to 68%; in data set [4], 23%; in data set [5], 41%.

`C[C@@H](c1nnc(-c2ccc(Cl)cc2)[nH]1)[C@H]1CC[C@@H](c2ccnc3ccc(F)cc32)CC1`: the IC50 in data set [1] turned out to be 286 nM; in data set [3], 20 nM. Further, the remaining at 10 min, 0.5 µM in data set [2] stood at 88%; in data set [4], 82%; in data set [5] it was 69%.

Regarding `COc1ccc(-c2nnc(N[C@H](C)[C@H]3CC[C@@H](c4ccnc5ccc(F)cc54)CC3)o2)cc1`, the IC50 in data set [1] came out at 14 nM; in data set [3], 3 nM. Also, the remaining at 10 min, 0.5 µM in data set [2] came to 64%; in data set [4], 35%; in data set [5] it was 17%.

Take `C[C@@H](c1nc2ccc(F)cc2[nH]1)[C@H]1CC[C@@H](c2ccnc3ccc(F)cc32)CC1`: the IC50 amounted to 22 nM in data set [1] and 3 nM in data set [3]. Further, the results for the remaining at 10 min, 0.5 µM in data set [2], in data set [4] and in data set [5] were 42%, 0% and 5%, respectively.
